Laboratory results reported in ChEMBL document CHEMBL4043283, “Discovery and Preclinical Development of IIIM-290, an Orally Active Potent Cyclin-Dependent Kinase Inhibitor” (J Med Chem, 2018).

Key:
MIA PaCa-2 [1] = test: Growth inhibition of human MIAPaCa2 cells at 10 uM after 48 hrs by MTT assay relative to control; format: functional; conditions: MIA PaCa-2, 48 h, read-out: GI
Procedure, shortened: (§1)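 Single-concentration primary screen at 10 μM by MTT assay. Cells were NCI-sourced cancer lines grown in appropriate medium at 37 °C, 95% humidity, 5% CO2. Growth inhibition is expressed relative to control.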

MIA PaCa-2 [2] = test: Growth inhibition of human MIAPaCa2 cells after 48 hrs by MTT assay; format: functional; conditions: MIA PaCa-2, 48 h
Procedure, shortened: (§2)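 Cancer cell lines sourced from the National Cancer Institute (USA). Cells kept in appropriate growth medium at 37 °C, 95% humidity, 5% CO2. Antiproliferation read by tetrazolium (MTT) assay. GI50 values were determined only for compounds selected after an initial single-concentration screen.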

MCF7 [3] = test: Growth inhibition of human MCF7 cells after 48 hrs by MTT assay; format: functional; conditions: MCF7, 48 h; procedure, shortened: as §2
[4] = biological target: CDK2/Cyclin A2 (Homo sapiens) (UniProt P24941+P20248); test: Inhibition of CDK2/cyclin A (unknown origin) at 0.5 uM using histone H1 as substrate after 30 mins in presence of [33P]-gamma-ATP by filter binding assay relative to control; format: protein-complex assay
MCF7 [5] = test: Growth inhibition of human MCF7 cells at 10 uM after 48 hrs by MTT assay relative to control; format: functional; conditions: MCF7, 48 h, read-out: GI; procedure, shortened: as §1
CDK2/Cyclin A2 = CDK2/Cyclin A2 (Homo sapiens, UniProt P24941); test: Inhibition of CDK2/cyclin A (unknown origin) using histone H1 as substrate after 30 mins in presence of [33P]-gamma-ATP by filter binding assay; format: protein-complex assay
PC-3 [6] = test: Growth inhibition of human PC3 cells after 48 hrs by MTT assay; format: functional; conditions: PC-3, 48 h; procedure, shortened: as §2
PC-3 [7] = test: Growth inhibition of human PC3 cells at 10 uM after 48 hrs by MTT assay relative to control; format: functional; conditions: PC-3, 48 h, read-out: GI; procedure, shortened: as §1
HL-60 [8] = test: Growth inhibition of human HL60 cells after 48 hrs by MTT assay; format: functional; conditions: HL-60, 48 h; procedure, shortened: as §2
CDK9/cyclin T1 = CDK9/cyclin T1 (Homo sapiens, UniProt P50750); test: Inhibition of CDK9/cyclin T1 (unknown origin) using YSPTSPSYSPTSPSYSPTSPKKK as substrate after 30 mins in presence of [33P]-gamma-ATP by filter binding assay; format: protein-complex assay
Sequence of CDK9/cyclin T1 (O60563 whole entry): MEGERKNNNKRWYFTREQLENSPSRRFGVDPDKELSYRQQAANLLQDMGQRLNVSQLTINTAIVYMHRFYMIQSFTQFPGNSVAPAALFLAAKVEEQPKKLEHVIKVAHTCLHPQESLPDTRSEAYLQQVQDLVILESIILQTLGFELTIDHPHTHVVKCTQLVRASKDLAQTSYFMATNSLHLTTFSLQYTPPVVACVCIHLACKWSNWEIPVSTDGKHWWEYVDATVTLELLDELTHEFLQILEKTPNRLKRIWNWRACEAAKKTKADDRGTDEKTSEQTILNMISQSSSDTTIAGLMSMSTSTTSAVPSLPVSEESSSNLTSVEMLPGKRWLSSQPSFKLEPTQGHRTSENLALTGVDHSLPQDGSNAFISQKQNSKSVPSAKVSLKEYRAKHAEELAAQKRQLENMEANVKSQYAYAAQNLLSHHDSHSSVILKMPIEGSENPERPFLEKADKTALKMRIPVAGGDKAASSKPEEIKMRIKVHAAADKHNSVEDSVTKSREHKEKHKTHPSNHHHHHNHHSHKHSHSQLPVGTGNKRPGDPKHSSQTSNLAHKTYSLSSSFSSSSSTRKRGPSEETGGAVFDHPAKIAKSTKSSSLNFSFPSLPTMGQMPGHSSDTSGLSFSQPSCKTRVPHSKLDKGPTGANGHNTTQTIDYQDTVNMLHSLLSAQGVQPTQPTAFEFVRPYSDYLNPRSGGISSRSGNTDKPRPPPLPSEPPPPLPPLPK
Sequence of CDK9/cyclin T1 (P50750 whole entry): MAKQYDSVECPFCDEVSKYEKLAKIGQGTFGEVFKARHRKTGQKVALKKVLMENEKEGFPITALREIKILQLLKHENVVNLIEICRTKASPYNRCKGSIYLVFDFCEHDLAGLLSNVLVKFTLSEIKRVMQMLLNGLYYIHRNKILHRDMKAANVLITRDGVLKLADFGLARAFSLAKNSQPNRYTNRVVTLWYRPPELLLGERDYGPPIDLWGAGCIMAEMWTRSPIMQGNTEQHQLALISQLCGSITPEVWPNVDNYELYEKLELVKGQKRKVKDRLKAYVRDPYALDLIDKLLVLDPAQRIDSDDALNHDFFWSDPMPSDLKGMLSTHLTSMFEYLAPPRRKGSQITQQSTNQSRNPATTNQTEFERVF

[9] = biological target: CDK9/cyclin T1 (Homo sapiens) (UniProt O60563+P50750); test: Inhibition of CDK9/cyclin T1 (unknown origin) at 0.5 uM using YSPTSPSYSPTSPSYSPTSPKKK as substrate after 30 mins in presence of [33P]-gamma-ATP by filter binding assay relative to control; format: protein-complex assay
Caco-2 [10] = test: Growth inhibition of human Caco2 cells at 10 uM after 48 hrs by MTT assay relative to control; format: functional; conditions: Caco-2, 48 h, read-out: GI; procedure, shortened: as §1
Caco-2 [11] = test: Growth inhibition of human Caco2 cells after 48 hrs by MTT assay; format: functional; conditions: Caco-2, 48 h; procedure, shortened: as §2
HL-60 [12] = test: Growth inhibition of human HL60 cells at 10 uM after 48 hrs by MTT assay relative to control; format: functional; conditions: HL-60, 48 h, read-out: GI; procedure, shortened: as §1

| SMILES | inhibition of growth at 10 µM (MIA PaCa-2 [1]) | GI50 (MIA PaCa-2 [2]) | GI50 (MCF7 [3]) | inhibition [4] | inhibition of growth at 10 µM (MCF7 [5]) | IC50 (CDK2/Cyclin A2) | GI50 (PC-3 [6]) | inhibition of growth at 10 µM (PC-3 [7]) | GI50 (HL-60 [8]) | IC50 (CDK9/cyclin T1) | inhibition [9] | inhibition of growth at 10 µM (Caco-2 [10]) | GI50 (Caco-2 [11]) | inhibition of growth at 10 µM (HL-60 [12]) |
| --- | --- | --- | --- | --- | --- | --- | --- | --- | --- | --- | --- | --- | --- | --- |
| CN1CC[C@H](c2c(O)cc(O)c3c(=O)cc(/C=C/c4cccc(F)c4)oc23)[C@H](O)C1 | 67% | 2 µM | 3 µM | 53% | 83% | 0.466 µM | 7 µM | 67% | 8 µM | 0.029 µM | 88% | 61% | 8 µM | 60% |
| Cc1cc(=O)c2c(O)cc(O)c([C@H]3CCN(C)C[C@H]3O)c2o1 [ROHITUKINE] | 2% | 19 µM | 28 µM |  | 15% |  | 19 µM | 33% | 10 µM |  |  | 12% | 25 µM | 83% |
| CN1CC[C@H](c2c(O)cc(O)c3c(=O)cc(/C=C/c4c5ccccc5cc5ccccc45)oc23)[C@H](O)C1 | 77% | 4 µM | 5 µM | 43% | 78% | 1.8 µM | > 100 µM | 75% | 4 µM | 0.35 µM | 80% | 44% | 4 µM | 78% |
| Cc1cc(=O)c2c(O)cc(O)c([C@H]3CCN(C)C[C@H]3OC(=O)c3ccco3)c2o1 | 13% |  |  | 10% | 20% |  |  | 23% |  |  | 0% | 33% |  | 22% |
| CCOC(=O)N1CCN(Cc2c(O)c([C@H]3CCN(C)C[C@H]3O)c3oc(C)cc(=O)c3c2O)CC1 | 4% |  |  | 5% | 31% |  |  | 1% |  |  | 0% | 18% |  | 16% |
| Cc1cc(=O)c2c(O)c(CN3CCCC3C(=O)O)c(O)c([C@H]3CCN(C)C[C@H]3O)c2o1 (stereo partly drawn) | 10% |  |  | 17% | 21% |  |  | 0% |  |  | 0% | 30% |  | 16% |
| Cc1cc(=O)c2c(O)cc(OCc3ccccc3Br)c([C@H]3CCN(C)C[C@H]3O)c2o1 | 30% |  |  | 6% | 45% |  |  | 32% |  |  | 0% | 35% |  | 3% |
| Cc1oc2c([C@H]3CCN(C)C[C@H]3O)c(O)cc(O)c2c(=O)c1C(O)c1ccc([N+](=O)[O-])cc1 (stereo partly drawn) | 2% |  |  | 6% | 4% |  |  | 24% |  |  | 8% | 5% |  | 0% |
| COc1ccc(C(O)c2c(C)oc3c([C@H]4CCN(C)C[C@H]4O)c(O)cc(O)c3c2=O)cc1Br (stereo partly drawn) | 3% |  |  | 3% | 41% |  |  | 0% |  |  | 0% | 0% |  | 23% |
| Cc1cc(=O)c2c(O)cc(OCc3ccco3)c([C@H]3CCN(C)C[C@H]3O)c2o1 | 7% |  |  | 7% | 6% |  |  | 14% |  |  | 8% | 17% |  | 32% |
| Cc1oc2c([C@H]3CCN(C)C[C@H]3O)c(O)cc(O)c2c(=O)c1C(O)c1cc(F)cc(F)c1 (stereo partly drawn) | 6% |  |  | 2% | 25% |  |  | 0% |  |  | 10% | 10% |  | 30% |
| Cc1cc(=O)c2c(O)c(CN3CCCCC3)c(O)c([C@H]3CCN(C)C[C@H]3O)c2o1 | 14% |  |  | 10% | 15% |  |  | 14% |  |  | 10% | 22% |  | 32% |
| Cc1oc2c([C@H]3CCN(C)C[C@H]3O)c(O)cc(O)c2c(=O)c1C(O)c1cccc(Cl)c1Cl (stereo partly drawn) | 2% |  |  | 0% | 7% |  |  | 20% |  |  | 0% | 3% |  | 12% |
| Cc1oc2c([C@H]3CCN(C)C[C@H]3O)c(O)cc(O)c2c(=O)c1C(O)c1ccccc1Br (stereo partly drawn) | 10% |  |  | 0% | 21% |  |  | 45% |  |  | 29% | 7% |  | 52% |
| Cc1cc(=O)c2c(O)cc(OCc3ccc(Br)cc3)c([C@H]3CCN(C)C[C@H]3O)c2o1 | 13% |  |  | 0% | 14% |  |  | 17% |  |  | 0% | 13% |  | 27% |
| CCCCCCCCCC/C=C/c1c(C)oc2c([C@H]3CCN(C)C[C@H]3O)c(O)cc(O)c2c1=O | 4% |  |  | 5% | 7% |  |  | 0% |  |  | 11% | 10% |  | 9% |
| Cc1cc(=O)c2c(O)c(CN(C)CC(=O)O)c(O)c([C@H]3CCN(C)C[C@H]3O)c2o1 | 16% |  |  | 0% | 27% |  |  | 20% |  |  | 0% | 18% |  | 23% |
| CCN(CC)Cc1c(O)c([C@H]2CCN(C)C[C@H]2O)c2oc(C)cc(=O)c2c1O | 27% |  |  | 0% | 24% |  |  | 2% |  |  | 4% | 17% |  | 47% |
